The source made the active and inactive calls.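 The calls were made as follows: active = compounds whose mean dose-response EC50 for APJ receptor activation is under 20 micromolar; inactive = the rest.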
Biological target: Apelin receptor (Homo sapiens) (UniProt P35414)
Assay: APJ agonists inducing beta-arrestin recruitment, dose response, cell-based, luminescence, uHTS hits (AID 488748)
Conditions: CHO-K1 APJ PathHunter beta-arrestin
Summary of the method: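 Test system: CHO-K1 APJ beta-arrestin complementation cell line. Compound: multi-dose compound series. Incubation: 90 min compound treatment at 25 °C. Measured by: beta-gal complementation luminescence. Benchmarks: Apelin-13 high control.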

Sequence of Apelin receptor (Homo sapiens) (P35414 whole entry, looked up): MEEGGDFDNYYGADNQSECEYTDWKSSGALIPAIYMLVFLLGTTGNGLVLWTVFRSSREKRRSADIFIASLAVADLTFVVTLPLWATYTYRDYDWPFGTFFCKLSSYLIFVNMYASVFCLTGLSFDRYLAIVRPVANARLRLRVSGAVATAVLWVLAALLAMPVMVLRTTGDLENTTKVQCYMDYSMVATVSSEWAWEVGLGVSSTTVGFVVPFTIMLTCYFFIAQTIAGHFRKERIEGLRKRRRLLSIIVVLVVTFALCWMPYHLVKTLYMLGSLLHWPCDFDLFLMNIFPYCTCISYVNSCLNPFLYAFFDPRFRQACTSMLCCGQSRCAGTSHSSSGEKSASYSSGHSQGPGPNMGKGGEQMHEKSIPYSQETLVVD

| SMILES | EC50 |
| --- | --- |
| CC1=CC(=O)C(C(C)C)=C/C1=N/OS(=O)(=O)c1ccccc1 | 7.6 µM |
| COC(=O)C1=C(Cn2cnc3ccccc32)NC(=O)NC1c1cc(C)ccc1C (stereo not given) | > 100 µM (inactive) |
| CCOC(=O)C1=C(Cn2cnc3ccccc32)NC(=O)NC1c1cc(C)ccc1C (stereo not given) | > 100 µM (inactive) |
| COc1ccc(/C=N/Nc2cc(C)nc3ccc(OC)cc23)c(OC)c1 | > 100 µM (inactive) |
| CCCCCCc1cc2cc(-c3nnc(-c4cc(OC)c(OC)c(OC)c4)o3)c(=O)oc2cc1O | > 100 µM (inactive) |

Reference: PubChem BioAssay AID488748 (Sanford-Burnham Center for Chemical Genomics, 2010)
